Experimental data taken from PMC6683736 (The Journal of Cell Biology, 2019).

Legend:
[1] = tested on: Xenopus embryos; assay: Junctional localization in gastrula-stage embryos; assay type: in vivo, Xenopus laevis; conditions: live confocal, mNeon-tagged
Method in brief: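 Embryos were microinjected in the animal hemisphere with mRNAs, either at the two-cell stage (each cell twice) or at the four-cell stage (once). They were raised to gastrula stage (10.5–12) and live-imaged by confocal. mNeon-tagged protein was coexpressed with BFP-ZO-1 (tight junction marker) and PLEKHA7-mCherry (adherens junction marker), and the junctional-to-cytosolic intensity ratio was quantified.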

[2] = tested on: Scribble; assay: Coimmunoprecipitation of SGEF constructs with GFP-Scribble, HEK293FT lysates; assay type: binding, Human; conditions: GFP-trap nanobodies, WB
[3] = tested on: Dlg1; assay: Coimmunoprecipitation of SGEF constructs with GFP-Dlg1, HEK293FT lysates; assay type: binding, Mouse; conditions: GFP-trap nanobodies, WB
Method in brief: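 HEK293FT cells were co-transfected by calcium phosphate; medium was changed at 24 h and cells harvested at 48 h. Lysis was in Tris-HCl pH 7.4, MgCl2, 150 mM NaCl, 1% Triton X-100 and protease inhibitors. Equal protein was incubated with GFP-Trap beads for 1 h at 4°C, washed four times, then immunoblotted with anti-GFP and anti-myc (or anti-His).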

Molecule	localization at apical junctional complex [1]	interaction with Scribble [2]	interaction with Dlg1 [3]
mNeon-RhoG: mNeon-tagged small GTPase RhoG, 1–191	more broadly localized along the lateral membrane	–	–
Gly 45 residue for Pro: SGEF with Gly 45 replaced by Pro (protein, UniProt Q96DR7 1-871, looked up, variant G45P) Rho guanine nucleotide …: MDGESEVDFSSNSITPLWRRRSIPQPHQVLGRSKPRPQSYQSPNPLLITDFPVEDGGTLLAAQIPAQVPTASDSRTVHRSPLLLGAQRRAVANGGTASPEYRAASPRLRRPKSPKLPKAVPGGSPKSPANGAVTLPAPPPPPVLRPPRTPNAPAPCTPEEDLTGLTASPVPSPTANGLAANNDSPGSGSQSGRKAKDPERGLFPGPQKSSSEQKLPLQRLPSQENELLENPSVVLSTNSPAALKVGKQQIIPKSLASEIKISKSNNQNVEPHKRLLKVRSMVEGLGGPLGHAGEESEVDNDVDSPGSLRRGLRSTSYRRAVVSGFDFDSPTSSKKKNRMSQPVLKVVMEDKEKFSSLGRIKKKMLKGQGTFDGEENAVLYQNYKEKALDIDSDEESEPKEQKSDEKIVIHHKPLRSTWSQLSAVKRKGLSQTVSQEERKRQEAIFEVISSEHSYLLSLEILIRMFKNSKELSDTMTKTERHHLFSNITDVCEASKKFFIELEARHQNNIFIDDISDIVEKHTASTFDPYVKYCTNEVYQQRTLQKLLATNPSFKEVLSRIESHEDCRNLPMISFLILPMQRVTRLPLLMDTICQKTPKDSPKYEVCKRALKEVSKLVRLCNEGARKMERTEMMYTINSQLEFKIKPFPLVSSSRWLVKRGELTAYVEDTVLFSRRTSKQQVYFFLFNDVLIITKKKSEESYNVNDYSLRDQLLVESCDNEELNSSPGKNSSTMLYSRQSSASHLFTLTVLSNHANEKVEMLLGAETQSERARWITALGHSSGKPPADRTSLTQVEIVRSFTAKQPDELSLQVADVVLIYQRVSDGWYEGERLRDGERGWFPMECAKEITCQATIDKNVERMGRLLGLETNV	–	abolished the interaction	–
T49A (protein, UniProt Q96DR7 1-871, looked up, variant T49A) Rho guanine nucleotide …: MDGESEVDFSSNSITPLWRRRSIPQPHQVLGRSKPRPQSYQSPNGLLIADFPVEDGGTLLAAQIPAQVPTASDSRTVHRSPLLLGAQRRAVANGGTASPEYRAASPRLRRPKSPKLPKAVPGGSPKSPANGAVTLPAPPPPPVLRPPRTPNAPAPCTPEEDLTGLTASPVPSPTANGLAANNDSPGSGSQSGRKAKDPERGLFPGPQKSSSEQKLPLQRLPSQENELLENPSVVLSTNSPAALKVGKQQIIPKSLASEIKISKSNNQNVEPHKRLLKVRSMVEGLGGPLGHAGEESEVDNDVDSPGSLRRGLRSTSYRRAVVSGFDFDSPTSSKKKNRMSQPVLKVVMEDKEKFSSLGRIKKKMLKGQGTFDGEENAVLYQNYKEKALDIDSDEESEPKEQKSDEKIVIHHKPLRSTWSQLSAVKRKGLSQTVSQEERKRQEAIFEVISSEHSYLLSLEILIRMFKNSKELSDTMTKTERHHLFSNITDVCEASKKFFIELEARHQNNIFIDDISDIVEKHTASTFDPYVKYCTNEVYQQRTLQKLLATNPSFKEVLSRIESHEDCRNLPMISFLILPMQRVTRLPLLMDTICQKTPKDSPKYEVCKRALKEVSKLVRLCNEGARKMERTEMMYTINSQLEFKIKPFPLVSSSRWLVKRGELTAYVEDTVLFSRRTSKQQVYFFLFNDVLIITKKKSEESYNVNDYSLRDQLLVESCDNEELNSSPGKNSSTMLYSRQSSASHLFTLTVLSNHANEKVEMLLGAETQSERARWITALGHSSGKPPADRTSLTQVEIVRSFTAKQPDELSLQVADVVLIYQRVSDGWYEGERLRDGERGWFPMECAKEITCQATIDKNVERMGRLLGLETNV	–	completely abolish the interaction	–
SGEF ΔETNV: SGEF with deletion of the PBM, 1–867 (protein, left off: myc (inferred from the legends of Figures 1 and 2), end not stated, kept) MDGESEVDFSSNSITPLWRRRSIPQPHQVLGRSKPRPQSYQSPNGLLITDFPVEDGGTLLAAQIPAQVPTASDSRTVHRSPLLLGAQRRAVANGGTASPEYRAASPRLRRPKSPKLPKAVPGGSPKSPANGAVTLPAPPPPPVLRPPRTPNAPAPCTPEEDLTGLTASPVPSPTANGLAANNDSPGSGSQSGRKAKDPERGLFPGPQKSSSEQKLPLQRLPSQENELLENPSVVLSTNSPAALKVGKQQIIPKSLASEIKISKSNNQNVEPHKRLLKVRSMVEGLGGPLGHAGEESEVDNDVDSPGSLRRGLRSTSYRRAVVSGFDFDSPTSSKKKNRMSQPVLKVVMEDKEKFSSLGRIKKKMLKGQGTFDGEENAVLYQNYKEKALDIDSDEESEPKEQKSDEKIVIHHKPLRSTWSQLSAVKRKGLSQTVSQEERKRQEAIFEVISSEHSYLLSLEILIRMFKNSKELSDTMTKTERHHLFSNITDVCEASKKFFIELEARHQNNIFIDDISDIVEKHTASTFDPYVKYCTNEVYQQRTLQKLLATNPSFKEVLSRIESHEDCRNLPMISFLILPMQRVTRLPLLMDTICQKTPKDSPKYEVCKRALKEVSKLVRLCNEGARKMERTEMMYTINSQLEFKIKPFPLVSSSRWLVKRGELTAYVEDTVLFSRRTSKQQVYFFLFNDVLIITKKKSEESYNVNDYSLRDQLLVESCDNEELNSSPGKNSSTMLYSRQSSASHLFTLTVLSNHANEKVEMLLGAETQSERARWITALGHSSGKPPADRTSLTQVEIVRSFTAKQPDELSLQVADVVLIYQRVSDGWYEGERLRDGERGWFPMECAKEITCQATIDKNVERMGRLLGL	–	no effect on the ability of SGEF to bind to Scribble	still interacted efficiently with Dlg1
414–871: C-terminal half of SGEF: DH-PH domain, SH3 domain and PBM (protein, UniProt Q96DR7 414-871, looked up, fragment) LRSTWSQLSAVKRKGLSQTVSQEERKRQEAIFEVISSEHSYLLSLEILIRMFKNSKELSDTMTKTERHHLFSNITDVCEASKKFFIELEARHQNNIFIDDISDIVEKHTASTFDPYVKYCTNEVYQQRTLQKLLATNPSFKEVLSRIESHEDCRNLPMISFLILPMQRVTRLPLLMDTICQKTPKDSPKYEVCKRALKEVSKLVRLCNEGARKMERTEMMYTINSQLEFKIKPFPLVSSSRWLVKRGELTAYVEDTVLFSRRTSKQQVYFFLFNDVLIITKKKSEESYNVNDYSLRDQLLVESCDNEELNSSPGKNSSTMLYSRQSSASHLFTLTVLSNHANEKVEMLLGAETQSERARWITALGHSSGKPPADRTSLTQVEIVRSFTAKQPDELSLQVADVVLIYQRVSDGWYEGERLRDGERGWFPMECAKEITCQATIDKNVERMGRLLGLETNV	–	–	showed no binding
SGEF 1–350: SGEF deletion mutant 1–350 (protein, left off: myc (inferred from the legend of Figure 2), end not stated, kept) MDGESEVDFSSNSITPLWRRRSIPQPHQVLGRSKPRPQSYQSPNGLLITDFPVEDGGTLLAAQIPAQVPTASDSRTVHRSPLLLGAQRRAVANGGTASPEYRAASPRLRRPKSPKLPKAVPGGSPKSPANGAVTLPAPPPPPVLRPPRTPNAPAPCTPEEDLTGLTASPVPSPTANGLAANNDSPGSGSQSGRKAKDPERGLFPGPQKSSSEQKLPLQRLPSQENELLENPSVVLSTNSPAALKVGKQQIIPKSLASEIKISKSNNQNVEPHKRLLKVRSMVEGLGGPLGHAGEESEVDNDVDSPGSLRRGLRSTSYRRAVVSGFDFDSPTSSKKKNRMSQPVLKVVMED	–	–	able to bind to Dlg1
